From ChEMBL document CHEMBL1128448, “Synthesis and antifungal activity of new azole derivatives containing an N-acylmorpholine ring” (1995)
Values after ≈ are worked out from the molar mass of the structure shown.

What was measured:
Format in all cases: functional
Aspergillus fumigatus = test: In vitro evaluation of minimum inhibitory concentration against Aspergillus fumigatus 33
Summary of the method: (§1)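 Stocks are 800 μg/mL in 50% ethanol. Each plate gets 10 μL of inoculum at 10^5 cfu/mL. Incubation at 25 °C, 48 h for yeasts and 120 h for dermatophytes and molds. Organisms are ATCC strains or clinical isolates.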

Aspergillus niger = test: In vitro evaluation of minimum inhibitory concentration against Aspergillus niger 18; settings: Aspergillus niger; read-out: MIC; summary of the method: as §1
Candida albicans [1] = test: In vitro evaluation of minimum inhibitory concentration against Candida albicans 76; settings: Candida albicans; read-out: MIC; summary of the method: as §1
Candida albicans [2] = test: In vivo evaluation of minimum inhibitory concentration against Candida albicans 406; settings: Candida albicans; read-out: MIC
Summary of the method: (§2)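 Broth macrodilution MIC following NCCLS M27-P, in RPMI-1640 buffered with 0.165 M MOPS. Fluconazole was dissolved in water and other drugs in DMSO. C. parapsilosis ATCC 22019 served as the reference strain in every run. MIC was the lowest concentration giving turbidity at or below the 80% inhibition standard.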

Candida albicans [3] = test: In vivo evaluation of minimum inhibitory concentration against Candida albicans 60; settings: Candida albicans; read-out: MIC; summary of the method: as §2
Candida albicans [4] = test: Evaluation of In vitro antifungal activity against Candida albicans 2.01 by broth macro dilution method
Summary of the method: (§3)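 Yeast MIC and MFC by broth macrodilution per NCCLS M27-P in RPMI-1640 buffered with 0.165 M MOPS. Fluconazole in sterile water, other drugs in DMSO. C. parapsilosis ATCC 22019 is the reference strain in each run. MIC is the lowest concentration with turbidity ≤ the 80% inhibition standard. For MFC, 0.04 mL from clear tubes is plated on Sabouraud agar; MFC is the lowest concentration giving ≤1 colony.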

Candida albicans [5] = test: Evaluation of In vitro antifungal activity against Candida albicans 31 by broth macro dilution method; summary of the method: as §3
Candida albicans [6] = test: Evaluation of In vitro antifungal activity against Candida albicans 406 by broth macro dilution method; summary of the method: as §3
Candida albicans [7] = test: Evaluation of In vitro antifungal activity against Candida albicans 76 by broth macro dilution method; summary of the method: as §3
Candida albicans [8] = test: Evaluation of In vitro antifungal activity against Candida albicans ATCC 10231 by broth macro dilution method; summary of the method: as §3
Candida albicans [9] = test: Evaluation of In vitro antifungal activity against Candida albicans C52 by broth macro dilution method; summary of the method: as §3
Candida albicans [10] = test: Evaluation of […] antifungal activity against Candida albicans 60 by broth macro dilution method; summary of the method: as §3
[11] = system: Meyerozyma guilliermondii; test: Evaluation of In vitro antifungal activity against Candida guilliermondii 26 by broth macro dilution method; summary of the method: as §3
[12] = system: Meyerozyma guilliermondii; test: In vitro evaluation of minimum inhibitory concentration against Candida guilliermondii 26; summary of the method: as §1
Pichia kudriavzevii [13] = test: Evaluation of In vitro antifungal activity against Candida krusei 70 by broth macro dilution method; summary of the method: as §3
Pichia kudriavzevii [14] = test: In vitro evaluation of minimum inhibitory concentration against Candida krusei 70; summary of the method: as §1
Kluyveromyces marxianus [15] = test: Evaluation of In vitro antifungal activity against Candida pseudotropicalis ATCC 28838 by broth macro dilution method; summary of the method: as §3
Kluyveromyces marxianus [16] = test: Evaluation of In vitro antifungal activity against yeasts by broth macro dilution method; summary of the method: as §3
Candida parapsilosis [17] = test: Evaluation of In vitro antifungal activity against Candida parapsilosis ATCC 22019 by broth macro dilution method; settings: Lodderomyces parapsilosis; summary of the method: as §3
Candida parapsilosis [18] = test: Evaluation of In vitro antifungal activity against Candida parapsilosis C292 by broth macro dilution method; settings: Lodderomyces parapsilosis; summary of the method: as §3
Candida parapsilosis [19] = test: Evaluation of In vitro antifungal activity against Candida parapsilosis C74 by broth macro dilution method; settings: Lodderomyces parapsilosis; summary of the method: as §3
Candida parapsilosis [20] = test: In vitro evaluation of minimum inhibitory concentration against Candida parapsilosis 61; summary of the method: as §1
Candida tropicalis [21] = test: Evaluation of In vitro antifungal activity against Candida tropicalis 2.11 by broth macro dilution method; summary of the method: as §3
Candida tropicalis [22] = test: Evaluation of In vitro antifungal activity against Candida tropicalis 50 by broth macro dilution method; summary of the method: as §3

SMILES: C[C@@H](NC(=O)c1ccc(C(F)(F)F)cc1)[C@](O)(Cn1cncn1)c1ccc(F)cc1F
- MIC (Aspergillus fumigatus): 20 µg/mL (≈ 45.4 µM)
- MIC (Aspergillus niger): 40 µg/mL (≈ 90.8 µM)
- MIC (Candida albicans [1]): 80 µg/mL (≈ 182 µM)
- MIC (Candida albicans [2]): 0.15 µg/mL (≈ 0.341 µM)
- MIC (Candida albicans [3]): 0.15 µg/mL (≈ 0.341 µM)
- MFC (Candida albicans [4]): > 64 µg/mL
- MIC (Candida albicans [4]): 0.125 µg/mL (≈ 0.284 µM)
- MFC (Candida albicans [5]): > 64 µg/mL
- MIC (Candida albicans [5]): < 0.031 µg/mL
- MFC (Candida albicans [6]): > 64 µg/mL
- MIC (Candida albicans [6]): < 0.031 µg/mL
- MFC (Candida albicans [7]): > 64 µg/mL
- MIC (Candida albicans [7]): < 0.031 µg/mL
- MFC (Candida albicans [8]): > 64 µg/mL
- MIC (Candida albicans [8]): 0.063 µg/mL (≈ 0.143 µM)
- MFC (Candida albicans [9]): > 64 µg/mL
- MIC (Candida albicans [9]): < 0.031 µg/mL
- MIC (Candida albicans [10]): < 0.031 µg/mL
- MFC [11]: 4 µg/mL (≈ 9.08 µM)
- MIC [11]: 0.25 µg/mL (≈ 0.568 µM)
- MIC [12]: 0.63 µg/mL (≈ 1.43 µM)
- MFC (Pichia kudriavzevii [13]): 8 µg/mL (≈ 18.2 µM)
- MIC (Pichia kudriavzevii [13]): 2 µg/mL (≈ 4.54 µM)
- MIC (Pichia kudriavzevii [14]): 20 µg/mL (≈ 45.4 µM)
- MFC (Kluyveromyces marxianus [15]): 2 µg/mL (≈ 4.54 µM)
- MIC (Kluyveromyces marxianus [16]): < 0.031 µg/mL
- MFC (Candida parapsilosis [17]): 2 µg/mL (≈ 4.54 µM)
- MIC (Candida parapsilosis [17]): 0.125 µg/mL (≈ 0.284 µM)
- MFC (Candida parapsilosis [18]): 4 µg/mL (≈ 9.08 µM)
- MIC (Candida parapsilosis [18]): 0.063 µg/mL (≈ 0.143 µM)
- MFC (Candida parapsilosis [19]): 0.125 µg/mL (≈ 0.284 µM)
- MIC (Candida parapsilosis [19]): ≤ 0.031 µg/mL
- MIC (Candida parapsilosis [20]): 2.5 µg/mL (≈ 5.68 µM)
- MFC (Candida tropicalis [21]): 64 µg/mL (≈ 145 µM)
- MIC (Candida tropicalis [21]): 0.25 µg/mL (≈ 0.568 µM)
- MFC (Candida tropicalis [22]): > 64 µg/mL
